Active and inactive are the calls of the source.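 The calls were made as follows, unless noted: active = fluorescence slope higher than the sample average by over 3 SD (cut at about -0.22 in these data, passing the limit was not always enough); inactive = the rest.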
What was measured:
[1] = inhibitors of TNFa-induced NFkB p65 translocation, primary screen, imaging, HUVEC, MLSMR starter and 10KST1 sets (AID 438;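 active = inhibition above 20% together with a positive visual image hit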;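 also: compound added about 3h40 before a 20 min TNFalpha stimulation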;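 as to inhibition: signal is the nuclear over cytoplasmic p65 intensity ratio per well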); conditions: HUVEC TNFa-induced p65 nuclear translocation; cell count: measured here: nuclei count (cytotoxicity indicator), at 2.08 µM; inhibition: at 2 µM, stronger effect = higher value, 0% TNFa-plus-vehicle, 100% no-TNFa wells
[2] = inhibitors of E-selectin induction by TNFa, primary screen, imaging, HUVEC, immunofluorescence, MLSMR starter and 10KST1 sets (AID 487;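 active = visually confirmed hit in the image check and inhibition above 20%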;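 as to inhibition: signal is fraction of cell area covered by stained E-selectin grains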;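 as to nuclei count: 100% = median nuclei count of all wells on the same plate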); conditions: HUVEC TNFalpha-induced E-selectin immunofluorescence imaging, at 2 µM; inhibition: stronger effect = higher value; nuclei count: measured here: cell number, toxicity
[3] = DUSP6 inhibitors restoring Erk phosphorylation by chemical complementation, primary imaging in DUSP6-transfected HeLa (AID 609;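 active = compounds giving at least 50% inhibition in the cell-based MKP-3 phosphatase rescue imaging test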;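 as to inhibition: phospho-Erk level distribution per well compared with pooled transfected vehicle control wells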); conditions: HeLa MKP-3 transfected, phospho-Erk imaging KS statistic, at 10 µM, cells stimulated with TPA for 15 min
[4] = biological target: Dual specificity protein phosphatase 6 (Homo sapiens) (UniProt Q16828); assay: as above; conditions: HeLa MKP-3 transfected, phospho-Erk imaging KS statistic; at 10 µM; stronger effect = higher value; cells stimulated with TPA for 15 min
[5] = biological target: Voltage-gated potassium channel subunit beta-2 (Rattus norvegicus) (UniProt P62483); assay: KvBeta enzyme negative modulators, primary screen, biochemical, NADPH fluorescence (AID 622); conditions: recombinant KvBeta, 4-cyanobenzaldehyde reduction, at 10 µM, stronger effect = higher value;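 also: slope of raw intensity against log time taken from 70 to 1610 s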
[6] = biological target: Voltage-gated potassium channel subunit beta-2 (Rattus norvegicus) (UniProt P62483); assay: KvBeta positive modulators, primary screen, biochemical, NADPH fluorescence (AID 623;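 active = NADPH fluorescence slope more negative than the mean of all samples by about 3 SD, 99.7% confidence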;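 also: fluorescence intensity change per second fitted from 20 to 320 s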); conditions: Recombinant KvBeta, NADPH fluorescence decrease slope, 10 min; at 10 µM; stronger effect = lower value
[7] = biological target: Alpha-2C adrenergic receptor (Homo sapiens) (UniProt P18825); assay: modulators of alpha2C/GIRK thallium flux, primary screen, cell-based, HEK293 alpha2C/GIRK1/2 (AID 624;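 active = fluorescence slope after compound addition differing from the mean of all screened samples at 99.7% confidence, in either direction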;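 also: slope of fluorescence ratio to pre-addition baseline per second over 15 to 24 s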); conditions: thallium flux BTC fluorescence, at 10 µM, actives lie on both sides
[8] = inhibitors of larval lipid processing in zebrafish, primary screen, whole organism, PED6 fluorescence, gall bladder and intestine (AID 686;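 active = a full or partial loss of lipid-probe fluorescence in the fish gall bladder, intestine or both, judged by eye; inactive = no fluorescence loss, or compound toxic to the fish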;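 also: larvae 5 to 7 days old with five fish per well; signal comes from phospholipase A2 cleavage of quenched PED6 carried via bile; overnight exposure to compound and PED6 before scoring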); conditions: Zebrafish larvae PED6 lipid processing, fluorescence scoring; screened at 20 µM (by protocol)
Procedure, shortened: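 Doses: 20 µM single dose. Test system: live zebrafish larvae aged 5-7 days, whole organism. Quantity: five larvae per well. Measured by: By-eye fluorescence microscopy. Reagent: ingested quenched lipid PED6 at 100 nM. Read-out: visual per-well fluorescence inhibition score. Times: overnight exposure of larvae to compound plus PED6.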

[9] = inhibitors of Chlamydomonas gravitaxis, primary screen, whole organism, Chlamydomonas reinhardtii, WT vs cilia-less mutant, absorbance, 96-well (AID 463189;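 active = inhibition at or above 50% relative to wild type and mutant plate controls; inactive = inhibition below 50%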;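 also: 0% = wild type cc124 cells in DMSO and 100% = ciliumless bld1 mutant cells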); conditions: OD600 absorbance, 2 days, at 10 µM, stronger effect = higher value
[10] = measured here: cell density z-score
[11] = measured here: nuclear c-Myc green intensity z-score
[12] = measured here: nuclear pErk red intensity z-score, stronger effect = higher value

Voltage-gated potassium channel subunit beta-2 (Rattus norvegicus), sequence (P62483 whole entry, looked up): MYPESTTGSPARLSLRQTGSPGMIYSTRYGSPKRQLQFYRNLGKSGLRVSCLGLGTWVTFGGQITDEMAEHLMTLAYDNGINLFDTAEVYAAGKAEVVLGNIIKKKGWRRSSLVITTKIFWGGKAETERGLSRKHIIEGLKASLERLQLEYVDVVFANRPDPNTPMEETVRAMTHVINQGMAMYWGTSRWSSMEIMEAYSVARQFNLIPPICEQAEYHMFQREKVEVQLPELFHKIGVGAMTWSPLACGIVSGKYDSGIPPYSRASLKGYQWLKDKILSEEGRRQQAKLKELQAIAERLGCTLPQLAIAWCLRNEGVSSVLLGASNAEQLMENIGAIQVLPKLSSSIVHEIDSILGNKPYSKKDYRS
Dual specificity protein phosphatase 6 (Homo sapiens), sequence (Q16828 whole entry, looked up): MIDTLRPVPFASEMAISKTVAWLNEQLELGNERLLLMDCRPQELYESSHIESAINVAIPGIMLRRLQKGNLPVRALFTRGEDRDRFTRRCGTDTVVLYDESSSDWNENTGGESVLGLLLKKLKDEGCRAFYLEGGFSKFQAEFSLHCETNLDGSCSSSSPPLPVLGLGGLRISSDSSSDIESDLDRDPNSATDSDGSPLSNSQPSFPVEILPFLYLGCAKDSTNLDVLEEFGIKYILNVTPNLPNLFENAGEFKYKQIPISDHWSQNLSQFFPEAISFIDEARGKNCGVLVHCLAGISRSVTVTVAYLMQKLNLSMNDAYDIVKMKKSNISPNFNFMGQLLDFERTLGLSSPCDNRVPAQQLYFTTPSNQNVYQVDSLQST
Alpha-2C adrenergic receptor (Homo sapiens), sequence (P18825 whole entry, looked up): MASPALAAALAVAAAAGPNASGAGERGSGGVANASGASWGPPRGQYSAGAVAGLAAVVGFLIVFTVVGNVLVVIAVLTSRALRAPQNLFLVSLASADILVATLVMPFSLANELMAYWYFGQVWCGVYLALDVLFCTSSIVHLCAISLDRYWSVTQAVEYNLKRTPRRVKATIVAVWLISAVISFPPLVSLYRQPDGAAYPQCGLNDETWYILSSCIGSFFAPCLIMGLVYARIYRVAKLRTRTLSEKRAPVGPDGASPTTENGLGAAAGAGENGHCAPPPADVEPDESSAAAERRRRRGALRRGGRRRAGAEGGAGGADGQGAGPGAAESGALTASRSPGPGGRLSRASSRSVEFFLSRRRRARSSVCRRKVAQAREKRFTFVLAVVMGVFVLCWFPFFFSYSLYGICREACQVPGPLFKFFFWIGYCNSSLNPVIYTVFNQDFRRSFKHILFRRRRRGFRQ

Compound | cell count [1] | inhibition [1] | inhibition [2] | nuclei count [2] [%] | z-score [3, 10] | z-score [3, 11] | z-score [3, 12] | inhibition [4] | fluorescence slope [5] | NADPH fluorescence slope [6] | slope [7] | outcome [8] | inhibition [9]
COc1cccc(COc2nc3c(c(=O)n(C)c(=O)n3C)n2C)c1 | 456 | -4.5% (inactive) | -99.3% (inactive) | 164 | -0.352 | 0.147 | -0.806 | -7.28% (inactive) | -0.325 (inactive) | -1.3e-06 (inactive) | 0.00578 (inactive) | inactive | 5.71% (inactive)
O=C(Nc1ccc(Cl)cn1)C1CCCN1S(=O)(=O)c1ccccc1 (stereo not drawn) | 365 | 4.7% (inactive) | -101% (inactive) | 154 | 2.19 | 0.087 | -0.0829 | 11.3% (inactive) | -0.415 (inactive) | -4e-05 (inactive) | 0.00596 (inactive) | inactive | -3.35% (inactive)
CCNc1nc(Oc2ccccc2)nc(OC(C)C(=O)OCC)n1 (stereo not drawn) | 674 | 1.4% (inactive) | -19.3% (inactive) | 172 | -0.682 | -0.0206 | 2.56 | -2.07% (inactive) | -0.532 (inactive) | -6.7e-05 (inactive) | 0.00506 (inactive) | inactive | -3.35% (inactive)
N#CC1=C(N)NC(SCc2ccc(Cl)cc2)=C(C#N)C12CCCCC2 | 630 | -23% (inactive) | 44.1% (inactive) | 180 | 0.0253 | -0.669 | 0.519 | 1.04% (inactive) | -0.409 (inactive) | -5.9e-05 (inactive) | 0.00372 (inactive) | inactive | 18.9% (inactive)
CCOC(=O)c1c(C)cccc1OCC(N)=O | 638 | -2.3% (inactive) | 13.5% (inactive) | 175 | -0.228 | -0.623 | 1.22 | -0.159% (inactive) | -0.487 (inactive) | -0.000164 (inactive) | 0.0049 (inactive) | inactive | -5.84% (inactive)
O=c1[nH]c(=O)n(Cc2ccco2)c2c1C(C(F)(F)F)(C(F)(F)F)N=C(c1ccco1)N2 | 505 | -2.5% (inactive) | -212% (inactive) | 132 | -0.683 | -0.978 | -0.242 | 1.75% (inactive) | -0.502 (inactive) | -5.4e-05 (inactive) | 0.00631 (inactive) | inactive | -4.12% (inactive)
Clc1ccc(-c2nnc3sc(Cc4cccs4)nn23)c(Cl)c1 | 664 | 0.3% (inactive) | -136% (inactive) | 169 | 0.203 | 0.587 | -0.53 | -9.66% (inactive) | -0.43 (inactive) | -0.00015 (inactive) | 0.00477 (inactive) | inactive | 37.7% (inactive)
Oc1ccccc1-c1nc(NCCN2CCOCC2)c2ccccc2n1 | 268 | -6.5% (inactive) | 14.7% (inactive) | 96.7 | 0.138 | 3.56 | -0.549 | 1.6e-07% (inactive) | -0.423 (inactive) | -3.4e-05 (inactive) | 0.00504 (inactive) |  | 62.5% (active)
Cc1nc(-c2cn[nH]c2)c2cc(C)oc2n1 | 599 | -33.9% (inactive) | -51.1% (inactive) | 120 | -2.18 | 1.64 | 0.464 | -2.07% (inactive) | -0.491 (inactive) | -0.00022 (inactive) | 0.00453 (inactive) | inactive | -8.8% (inactive)
CCOc1ccc(/C(O)=C2/C(=O)C(=O)N(CCN(C)C)C2c2ccccc2)cc1Cl (stereo not drawn) | 539 | -10.3% (inactive) | -64% (inactive) | 156 | 2.52 | 0.178 | -1.22 | 2.92% (inactive) | -0.502 (inactive) | -5.4e-05 (inactive) | 0.00531 (inactive) | inactive | 2.01% (inactive)
Cc1ccc(N2C(=O)[C@@H]3[C@H](C2=O)C2CCCN2[C@@H]3C(=O)c2ccccc2)cc1 (stereo partly drawn) | 329 | -6.6% (inactive) | -25.8% (inactive) | 146 | 1.29 | -0.857 | 1.07 | -8.59% (inactive) | -0.42 (inactive) | -0.000146 (inactive) | 0.00854 (inactive) | inactive | 0.279% (inactive)
CCCc1[nH]nc2c1C(c1cccc(OC)c1)C(C#N)=C(N)O2 (stereo not drawn) | 653 | -18% (inactive) | 32.3% (inactive) | 178 | -0.436 | -0.724 | 0.801 | 1.04% (inactive) | -0.401 (inactive) | -5.6e-05 (inactive) | 0.00438 (inactive) | inactive | 11.7% (inactive)
COC(=O)CSC1=C(C#N)C(=O)NC2(CCCCC2)S1 | 573 | -10.7% (inactive) | -35.3% (inactive) | 154 | -0.563 | 0.765 | 0.767 | -11.5% (inactive) | -0.493 (inactive) | -4.7e-05 (inactive) | 0.00592 (inactive) | inactive | -6.72% (inactive)
